S1P1 ag pot – activates or potentiates agonism at human S1P1 receptor. S1P1 CRE-bla cells, forskolin, beta-lactamase FRET, potentiator mode; S1P1 agonist co-added at EC20, 2 nM; 100% = saturating reference agonist, 0% = basal. activation, % at 9.5 µM. actives 0.57% (n = 56,000). AID 449;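 active means activation above a cutoff set at the mean activation of all tested compounds plus 3 SD, cut at about 54% in these data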;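 further: forskolin at 4 µM as EC80 and the EC20 agonist is SEW2871; 100% = SEW2871 at its EC100 plus forskolin at EC80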
5-HT1A blocker – 5-HT1a (human) receptor antagonism; CHO 5-HT1a Ga15 NFAT-bla reporter, antagonist mode; inhibition, % at 10 µM; actives 0.68% (n = 62,000); AID 612;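 active means inhibition above the mean of all tested compounds plus 3 SD, cut at about 43% in these data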;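 further: receptor stimulated by 5-CT agonist at 100 nM near EC80; beta-lactamase reporter measured by ratiometric fluorescence of a cleavable substrate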
Target sequence (P08908 whole entry, looked up): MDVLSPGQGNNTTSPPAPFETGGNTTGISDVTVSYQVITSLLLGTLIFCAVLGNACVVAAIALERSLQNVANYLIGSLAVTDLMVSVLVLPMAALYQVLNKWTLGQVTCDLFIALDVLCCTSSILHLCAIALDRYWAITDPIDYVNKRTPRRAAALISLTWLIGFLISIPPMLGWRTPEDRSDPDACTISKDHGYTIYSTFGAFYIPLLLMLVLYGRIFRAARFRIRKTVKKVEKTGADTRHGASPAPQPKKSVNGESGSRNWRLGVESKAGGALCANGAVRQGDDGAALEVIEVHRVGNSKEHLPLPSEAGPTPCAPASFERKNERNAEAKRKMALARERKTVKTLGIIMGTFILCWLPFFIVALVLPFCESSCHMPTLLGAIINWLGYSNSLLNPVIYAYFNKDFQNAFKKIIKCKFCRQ
HTR1E agonist – activates the human 5-HT1E serotonin receptor. P28566. CHO 5-HT1E Ga15 NFAT-bla reporter, FRET; 0% DMSO wells, 100% control agonist wells. activation, % at 6 µM. actives 0.69% (n = 65,000);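 active means activation above a set limit, the screen-wide mean activation plus 3 SD, cut at about 8.5% in these data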;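 further: 100% = positive control agonist at 1 µM giving full maximal response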
HTR1A agonist – activates the human 5-HT1a serotonin receptor; CHO 5-HT1a Ga15 NFAT-bla reporter, FRET ratio; 0% basal, 100% maximal reference agonist; P08908; actives 0.56% (n = 65,000); activation, % at 10 µM; AID 567;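 active means activation above the screen-wide mean activation plus 3 SD, cut at about 19% in these data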;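 further: 0% = DMSO wells and 100% = 5-CT at EC100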
S1P3 agonist – S1P3 (human) receptor agonism. Q99500. S1P3 NFAT-BLA reporter cells, FRET ratio; relative to 1 µM S1P, basal subtracted. activation, % at 4.5 µM. actives 0.1% (n = 60,000);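 active means activation above the screen-wide mean plus 3 SD, cut at about 4.5% in these data, passing the limit was not always enough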
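Assay system: stable CHO line with human S1P3, Gα16, NFAT-BLA reporter; Detection: FRET β-lactamase substrate fluorescence, excitation 405 nm, 460/535 nm emission ratio, background-subtracted; Read-out: percent activation versus median 1 µM S1P response, basal-subtracted, per plate; Incubation: cells plated overnight, compound 4 h 37 °C, substrate 2 h RT.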
5HT1E antag – blocks the human 5-HT1E serotonin receptor. CHO 5-HT1E Ga15 NFAT-bla reporter, FRET, antagonist. actives 0.99% (n = 65,000). inhibition, % at 6 µM;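 active means inhibition above a set limit, the mean inhibition across every tested compound plus 3 SD, cut at about 29% in these data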;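 further: signal is the 460 over 535 nm emission ratio of beta-lactamase substrate; 0% = agonist plus DMSO wells and 100% = wells without agonist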
* marks the source's active call; other numbers are inactive results; · = not tested or not shown. In the library only some 2.9% were active in any assay of this set; here they are far more common.

SMILES | S1P1 ag pot | 5-HT1A blocker | HTR1E agonist | HTR1A agonist | S1P3 agonist | 5HT1E antag
C=CCOC(=O)Nc1c(C(=O)OC)[nH]c2ccc(Cl)cc12 | -13 | 0 | 0 | 2 | -1 | 2
CC(C)CC(c1nnnn1CC1CCCO1)N1CCN(c2nc3ccccc3s2)CC1 (stereo not given) | -19 | 3 | 0 | -5 | 0 | -10
COc1ccc(-c2cc(C(F)(F)F)nc(N3CCCCCC3)n2)cc1 | · | -7 | 1 | 3 | · | -10
O=S(CCc1ccncc1)Cc1ccccc1 (stereo not given) | 4 | · | 0 | 40* | 3 | 6
Cn1cccc1C(=O)NS(=O)(=O)c1ccccc1Cl | 11 | 12 | 0 | 25* | -1 | 3
O=C(NC1CCCCC1)C1CCCN1S(=O)(=O)c1cccc2nsnc12 (stereo not given) | -14 | -6 | -1 | -2 | 0 | 10
COc1ccc(OC)c(C(=O)c2ccc(C(=O)N3CCCCC3)cc2)c1 | -19 | 0 | 0 | 25* | -3 | 8
CCN1CCCC1CNC(=O)Cn1cnc2sc(C)c(S(=O)(=O)N3CCC(C)CC3)c2c1=O (stereo not given) | · | 5 | 1 | 0 | · | -3
O=C(Nc1cccc(F)c1)c1c(F)c(F)c(F)c(F)c1F | 25 | 11 | -1 | -2 | 0 | -8
Cc1c(C(=O)NCCc2ccccc2)oc2ccc(S(=O)(=O)N3CCOCC3)cc12 | · | -4 | 0 | 1 | · | 0
COc1ccc(Cl)cc1NC(=O)c1ccco1 | 0 | 8 | 23* | 0 | 0 | -6
Cn1c(C(=O)N(Cc2ccccc2)Cc2ccccn2)cc2sccc21 | -2 | 22 | -1 | 1 | 0 | 2
O=C(c1ccc(F)cc1)C(CN1CCOCC1)c1ccccc1 (stereo not given) | 75 | 69* | 0 | 0 | -2 | 51*
Cc1cc(C)n(-c2nc(NCC(C)O)c3c4c(sc3n2)CCCC4)n1 (stereo not given) | -85 | -3 | 1 | 2 | 29* | -6
COC(=O)c1cc(Br)c(=O)n(CCN2CCCCC2)c1 | 5 | 17 | 1 | 2 | -1 | 4
CCc1ccc(S(=O)(=O)NCCc2csc(-c3ccccc3)n2)s1 | 65* | -1 | -1 | -2 | 0 | 17
COc1ccccc1N1CCN(CC(O)c2ccc3cc[nH]c3c2)CC1 (stereo not given) | 19 | 87* | 2 | 6 | -1 | 21
CCN(CC)C(=O)CN(C#N)c1nc(NC(C)C)nc(NC(C)C)n1 | 8 | · | 0 | -1 | -1 | -11
Cc1cc(Oc2ccc(-c3ccccc3)cc2)n2ncnc2n1 | 6 | 46* | 0 | -3 | 0 | 34*
COc1ccccc1N1CCN(CCc2n[nH]c(=S)n2-c2ccccc2)CC1 | -8 | 69* | 30* | 2 | -2 | 3
COc1ccc(CC(=O)Nc2cccc(-c3nnc(-c4cccc(C)c4)o3)c2)cc1OC | · | 92* | 2 | -1 | -2 | 80*
COc1ccc(OC)c(C2/C(=C(\O)c3c(C)nc4ccccn34)C(=O)C(=O)N2CCCN(C)C)c1 (stereo not given) | -4 | 6 | 1 | -1 | -1 | 2
CCOC(=O)c1oc2cc(O)c(CC)cc2c(=O)c1-c1ccc2c(c1)OCCO2 | 67 | -15 | 1 | 1 | 1 | 5
CCOC(=O)Cc1csc(NC(=O)c2ccc(Br)s2)n1 | 66* | 18 | -2 | -2 | -1 | 12
O=C(CSc1nc2c(c(=O)[nH]1)CCCC2)Nc1ccc(Cl)cc1F | -8 | -7 | 1 | 3 | 0 | 4
SMILES | S1P1 ag pot | 5-HT1A blocker | HTR1E agonist | HTR1A agonist | S1P3 agonist | 5HT1E antag
COc1ccc(N2C(=O)C3CCCN3C2c2cccc(Br)c2)cc1 (stereo not given) | -6 | -7 | 0 | 0 | 1 | -5
COc1cccc(C(=O)Cn2c(N3CCCCC3)nc3c2c(=O)n(C)c(=O)n3C)c1 | 6 | -8 | 1 | -2 | -1 | 1
Cc1ccccc1-c1nc(CN2CCC(C(=O)NCCCN3CCOCC3)CC2)c(C)o1 | -1 | 0 | 0 | 2 | 0 | 5
COC(=O)c1ccsc1NC(=O)c1ccc2c(c1)OCCO2 | -10 | 20 | 0 | 0 | -1 | 7
COc1ccc(-c2nc(-c3ccncc3)no2)cc1OC | 106* | -2 | 1 | 3 | 1 | 5
CCCc1cc(=O)[nH]c(SCC(=O)N2CCN(S(=O)(=O)c3ccc(C)cc3)C2)n1 | -4 | -12 | 0 | 3 | 0 | 1
O=c1[nH]c2c(s1)C(c1ccco1)C1C3CCC(C3)C1S2 (stereo not given) | · | 12 | 0 | 0 | · | 5
CCOCC(=O)N1CCc2ccccc21 | -4 | 6 | 0 | 24* | 0 | 4
CCn1c(SCC(=O)Nc2nc3ccccc3s2)nc2c(c1=O)SC(C)C2 (stereo not given) | 46 | -16 | -1 | 0 | 0 | -11
COC(=O)c1cc(-c2c(C)oc3cc(OC)ccc3c2=O)c(C)o1 | -14 | -8 | 0 | 1 | 0 | -12
CCSCCOC(=O)C1=C(C)NC(=O)NC1c1ccc2c(c1)OCO2 (stereo not given) | -5 | -7 | 1 | 200* | -1 | 21
COc1ccc(-c2nnc(-c3cccs3)o2)cc1OC | -19 | -11 | 2 | 2 | 0 | -3
CC(=O)Nc1ccc(S(=O)(=O)N2CCSC2c2ccccc2Cl)cc1 (stereo not given) | 21 | 12 | -1 | -1 | -1 | 35*
O=C(NCc1cn2ccccc2n1)c1ccccc1 | 4 | 9 | 0 | -3 | -1 | -9
COc1cc(CN2CCN(c3cccc(C)c3C)CC2)cc(OC)c1O | -18 | -2 | 57* | -2 | -2 | 5
CCSCc1nnc(SCC(=O)Nc2cccc(SC)c2)n1C | · | 6 | 1 | -1 | 0 | -7
CCC(=O)N1CCN(c2ccc(NC(=O)c3cc4ccccc4o3)cc2Cl)CC1 | · | 31 | 0 | 1 | -1 | 36*
O=S(=O)(NCc1ccc2c(c1)OCO2)c1cnc[nH]1 | -12 | 4 | 0 | -3 | -2 | 0
Cc1cc(C)nc(N2CCC(C(=O)Nc3nnc(C)s3)CC2)n1 | -4 | 1 | 0 | -1 | 0 | 6
COc1ccc(-n2c(SCCC#N)nnc2-c2cc(Cl)ccc2OC)cc1Cl | 6 | 30 | 0 | 4 | 0 | 0
CCCCOc1ncnc2c1[nH]c1ccc(F)cc12 | 116* | -2 | 0 | -1 | -2 | 18
N#Cc1c(N)nc(SCc2ccccc2)c(C#N)c1-c1ccco1 | -45 | -16 | 1 | 3 | 1 | 18

From PubChem BioAssay
